In ChEMBL document CHEMBL1152754, “18F-labeled flavones for in vivo imaging of beta-amyloid plaques in Alzheimer's brains” (Bioorg Med Chem, 2009):
Each block holds one compound with its values, some of them ahead of it. Active and inactive are the calls of the source. No cut-off for these calls is given here.

Key:
[1] = Displacement of [125I]DMFV from amyloid beta (1 to 42) aggregates
Outline: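 Aβ(1-42) aggregated at 0.25 mg/mL in 10 mM sodium phosphate with 1 mM EDTA, pH 7.4, 37 °C for 42 h. Competition: 0.02 nM [125I]DMFV, test compound at 0.2 pM–400 µM, and aggregates in 10% EtOH, incubated 3 h at room temperature. Bound ligand collected on GF/B filters and gamma-counted. IC50 taken from displacement curves; Ki by Cheng-Prusoff using DMFV Kd 12.3 nM.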

Bone [2] = assay: Biodistribution in ddY mouse bone at 18.5 kBq, iv after 60 mins; format: ADME, organism-based, Bone element; details: in vivo, 1 h
Outline: (§1)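 Normal ddY mice (5 weeks old, 22–25 g) received 18.5 kBq of 18F-labeled agent by tail-vein injection in 100 µL saline containing 5 µL ethanol. Killed under isoflurane anesthesia at each time point; organs removed and weighed, radioactivity gamma-counted. Expressed as %ID/g, mean ± SD of 4–5 mice per interval.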

Bone [3] = assay: Biodistribution in ddY mouse bone at 18.5 kBq, iv after 30 mins; format: ADME, organism-based, Bone element; details: in vivo, 0.5 h; outline: as §1
Blood [4] = assay: Biodistribution in ddY mouse blood at 18.5 kBq, iv after 10 mins; format: ADME, organism-based; details: in vivo; outline: as §1
Bone [5] = assay: Biodistribution in ddY mouse bone at 18.5 kBq, iv after 10 mins; format: ADME, organism-based, Bone element; details: in vivo; outline: as §1
Brain [6] = assay: Biodistribution in ddY mouse brain at 18.5 kBq, iv after 60 mins; format: ADME, organism-based; details: in vivo, 1 h; outline: as §1
Brain [7] = assay: Biodistribution in ddY mouse brain at 18.5 kBq, iv after 2 mins; format: ADME, organism-based; details: in vivo; outline: as §1
Brain [8] = assay: Biodistribution in ddY mouse brain at 18.5 kBq, iv after 10 mins; format: ADME, organism-based; details: in vivo; outline: as §1
Bone [9] = assay: Biodistribution in ddY mouse bone at 18.5 kBq, iv after 2 mins; format: ADME, organism-based, Bone element; details: in vivo; outline: as §1
Blood [10] = assay: Biodistribution in ddY mouse blood at 18.5 kBq, iv after 30 mins; format: ADME, organism-based; details: in vivo, 0.5 h; outline: as §1
Brain [11] = assay: Biodistribution in ddY mouse brain at 18.5 kBq, iv after 30 mins; format: ADME, organism-based; details: in vivo, 0.5 h; outline: as §1
Blood [12] = assay: Biodistribution in ddY mouse blood at 18.5 kBq, iv after 2 mins; format: ADME, organism-based; details: in vivo; outline: as §1
Blood [13] = assay: Biodistribution in ddY mouse blood at 18.5 kBq, iv after 60 mins; format: ADME, organism-based; details: in vivo, 1 h; outline: as §1
Mus musculus = species on record: Mus musculus; assay: Binding affinity to amyloid beta (1 to 42) aggregates in Tg2576 mouse brain at 100 uM by fluorescent staining method; format: tissue-based
Outline: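 Tg2576 transgenic mice (female, 20 months old) killed by decapitation under isoflurane; brains frozen in powdered dry ice and cut into 10 µm serial cryosections. Sections incubated with a 100 µM solution of fluorescent ligand in 50% ethanol, washed twice for 3 min in 50% ethanol, imaged by fluorescence microscopy (excitation 450–490 nm). Adjacent sections immunostained with anti-β-amyloid monoclonal antibody, DAB chromogen.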

SMILES: CNc1ccc(-c2cc(=O)c3cc(F)ccc3o2)cc1
- Ki [1]: 110 nM

SMILES: Nc1ccc(-c2cc(=O)c3cc(F)ccc3o2)cc1
- Ki [1]: 260 nM

SMILES: CN(C)c1ccc(-c2cc(=O)c3cc(OCC[18F])ccc3o2)cc1
- Drug uptake (Bone [2]): 6.21 % ID/g
- Drug uptake (Bone [3]): 4.51 % ID/g
- Drug uptake (Blood [4]): 2.71 % ID/g
- Drug uptake (Bone [5]): 2.83 % ID/g
- Drug uptake (Brain [6]): 2.19 % ID/g
- Drug uptake (Brain [7]): 4.17 % ID/g
- Drug uptake (Brain [8]): 3.62 % ID/g
- Drug uptake (Bone [9]): 2.02 % ID/g
- Drug uptake (Blood [10]): 2.53 % ID/g
- Drug uptake (Brain [11]): 1.89 % ID/g
- Drug uptake (Blood [12]): 2.8 % ID/g
- Drug uptake (Blood [13]): 3.25 % ID/g

SMILES: Nc1ccc(-c2cc(=O)c3cc(OCCF)ccc3o2)cc1
- Ki [1]: 234 nM

SMILES: CN(C)c1ccc(-c2cc(=O)c3cc(OCCOCCF)ccc3o2)cc1
- Activity (Mus musculus): Active
- Ki [1]: 14.4 nM

SMILES: CN(C)c1ccc(-c2cc(=O)c3cc(OCCF)ccc3o2)cc1
- Activity (Mus musculus): Active
- Ki [1]: 5.3 nM

SMILES: CN(C)c1ccc(-c2cc(=O)c3cc(F)ccc3o2)cc1
- Ki [1]: 73.9 nM

Further lines, results first:

- Ki [1]: 54.5 nM
SMILES: CNc1ccc(-c2cc(=O)c3cc(OCCOCCF)ccc3o2)cc1

- Ki [1]: 99 nM
SMILES: CNc1ccc(-c2cc(=O)c3cc(OCCF)ccc3o2)cc1

- Ki [1]: 234 nM
SMILES: Nc1ccc(-c2cc(=O)c3cc(OCCOCCOCCF)ccc3o2)cc1

- Ki [1]: 45.1 nM
SMILES: CNc1ccc(-c2cc(=O)c3cc(OCCOCCOCCF)ccc3o2)cc1

- Activity (Mus musculus): Active
- Ki [1]: 19.3 nM
SMILES: CN(C)c1ccc(-c2cc(=O)c3cc(OCCOCCOCCF)ccc3o2)cc1

- Ki [1]: 321 nM
SMILES: Nc1ccc(-c2cc(=O)c3cc(OCCOCCF)ccc3o2)cc1

- Drug uptake (Bone [2]): 3.74 % ID/g
- Drug uptake (Bone [3]): 2.42 % ID/g
- Drug uptake (Blood [4]): 2.3 % ID/g
- Drug uptake (Bone [5]): 1.65 % ID/g
- Drug uptake (Brain [6]): 2.13 % ID/g
- Drug uptake (Brain [7]): 3.54 % ID/g
- Drug uptake (Brain [8]): 2.75 % ID/g
- Drug uptake (Bone [9]): 1.13 % ID/g
- Drug uptake (Blood [10]): 2.5 % ID/g
- Drug uptake (Brain [11]): 2 % ID/g
- Drug uptake (Blood [12]): 2.09 % ID/g
- Drug uptake (Blood [13]): 2.94 % ID/g
SMILES: CN(C)c1ccc(-c2cc(=O)c3cc(OCCOCC[18F])ccc3o2)cc1

- Drug uptake (Bone [2]): 5.21 % ID/g
- Drug uptake (Bone [3]): 4.06 % ID/g
- Drug uptake (Blood [4]): 1.5 % ID/g
- Drug uptake (Bone [5]): 2.38 % ID/g
- Drug uptake (Brain [6]): 1.37 % ID/g
- Drug uptake (Brain [7]): 2.89 % ID/g
- Drug uptake (Brain [8]): 2.23 % ID/g
- Drug uptake (Bone [9]): 1.53 % ID/g
- Drug uptake (Blood [10]): 1.4 % ID/g
- Drug uptake (Brain [11]): 1.31 % ID/g
- Drug uptake (Blood [12]): 2.35 % ID/g
- Drug uptake (Blood [13]): 1.88 % ID/g
SMILES: CN(C)c1ccc(-c2cc(=O)c3cc(OCCOCCOCC[18F])ccc3o2)cc1
